Source: ChEMBL document CHEMBL3243926, “Prodrugs of 9-beta-D-arabinofuranosyladenine. 1. Synthesis and evaluation of some 5'-(O-acyl) derivatives” (J Med Chem, 1978)
In brackets after ≈: the same amount, converted by molar mass.

Assays:
[1] = Aqueous solubility of the compound at 0.1 M phosphate buffer after 16 hrs by UV spectrometry; type: physicochemical
Outline: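 Excess solid (10 mg) was agitated for 16 h with 5 mL of 0.1 M phosphate buffer. The mixture was filtered through sintered glass to remove undissolved solid. Dissolved concentration was determined from UV absorbance against values previously determined in buffer.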

Human alphaherpesvirus 1 [2] = test: Antiviral activity against HSV-1 assessed at 17 ug/ml by plaque reduction assay relative to control; type: functional; set-up: scale not given: the % may be the effect or the level left
Human alphaherpesvirus 1 [3] = test: Antiviral activity against HSV-1 assessed at 6 ug/ml by plaque reduction assay relative to control; type: functional; set-up: scale not given: the % may be the effect or the level left
Human alphaherpesvirus 1 [4] = test: Antiviral activity against HSV-1 assessed at 0.6 ug/ml by plaque reduction assay relative to control; type: functional; set-up: scale not given: the % may be the effect or the level left
Adenosine deaminase [5] = target: T1, Adenosine deaminase (Bos taurus, UniProt P56658); test: Stability of the compound assessed as calf mucosal adenosine deaminase-mediated drug metabolism; type: ADME; conditions: cattle
T1 sequence (P56658 whole entry): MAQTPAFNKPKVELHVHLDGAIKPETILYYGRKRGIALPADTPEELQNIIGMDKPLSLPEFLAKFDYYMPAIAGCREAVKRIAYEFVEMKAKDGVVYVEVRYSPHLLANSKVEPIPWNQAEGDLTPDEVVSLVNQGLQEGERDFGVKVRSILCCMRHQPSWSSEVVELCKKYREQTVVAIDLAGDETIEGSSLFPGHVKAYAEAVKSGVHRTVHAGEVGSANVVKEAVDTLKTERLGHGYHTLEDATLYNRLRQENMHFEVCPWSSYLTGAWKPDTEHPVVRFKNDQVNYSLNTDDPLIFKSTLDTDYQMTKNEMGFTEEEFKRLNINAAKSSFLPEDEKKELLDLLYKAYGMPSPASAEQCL

[6] = Aqueous stability of the compound assessed as time required for 10% decomposition at 25 degC by Arrhenius plot; type: physicochemical; conditions: buffer
Outline: (§1)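 Ester hydrolysis was followed at pH 6.56 at 60, 80 and 100 °C by HPLC (40:60 methanol-water, 254-nm detection). First-order rates came from log[ester] vs time. An Arrhenius plot of log rate vs reciprocal temperature (K) was extrapolated to 25 °C.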

Adenosine deaminase [7] = target: T1, Adenosine deaminase; test: Inhibition of calf mucosal adenosine deaminase
[8] = Aqueous stability of the compound assessed as hydrolysis rate at 25 degC by Arrhenius plot; type: physicochemical; conditions: buffer; outline: as §1
Human alphaherpesvirus 1 [9] = test: Antiviral activity against HSV-1 assessed at 7 ug/ml by plaque reduction assay relative to control; type: functional; set-up: scale not given: the % may be the effect or the level left
Human alphaherpesvirus 1 [10] = test: Antiviral activity against HSV-1 assessed at 20 ug/ml by plaque reduction assay relative to control; type: functional; set-up: scale not given: the % may be the effect or the level left
Human alphaherpesvirus 1 [11] = test: Antiviral activity against HSV-1 assessed at 6.5 ug/ml by plaque reduction assay relative to control; type: functional; set-up: scale not given: the % may be the effect or the level left
Human alphaherpesvirus 1 [12] = test: Antiviral activity against HSV-1 assessed at 2 ug/ml by plaque reduction assay relative to control; type: functional; set-up: scale not given: the % may be the effect or the level left
[13] = Half life of the compound; type: physicochemical

SMILES | solubility at 16 h [1] [µg/mL] | Stability (Adenosine deaminase [5]) | Activity (Human alphaherpesvirus 1 [3]) [%] | Activity (Human alphaherpesvirus 1 [11]) [%] | also measured
CCCCC(=O)OC[C@H]1O[C@@H](n2cnc3c(N)ncnc32)[C@@H](O)[C@@H]1O | 8400 (≈ 23.9 mM) | Stable | 100 |  | Activity (Human alphaherpesvirus 1 [4]): 90%; Time [6]: 2.25 yr; Ki (Adenosine deaminase [7]): 11 µM; Drug degradation [8]: 5.4 ×10⁻⁶ /hr
Nc1ncnc2c1ncn2[C@@H]1O[C@H](COC(=O)CCc2ccccc2)[C@@H](O)[C@@H]1O | 1500 (≈ 3.76 mM) |  |  |  | Activity (Human alphaherpesvirus 1 [9]): 29%
Nc1ncnc2c1ncn2[C@@H]1O[C@H](COC(=O)c2ccccc2)[C@@H](O)[C@@H]1O | 80 (≈ 0.215 mM) |  |  | 71 | 
Nc1ncnc2c1ncn2[C@@H]1O[C@H](COC=O)[C@@H](O)[C@@H]1O |  |  |  |  | half-life [13]: 10 days
Nc1ncnc2c1ncn2[C@@H]1O[C@H](CO)[C@@H](O)[C@@H]1O [VIDARABINE] |  |  | 54 | 63 | Activity (Human alphaherpesvirus 1 [4]): 0%; Activity (Human alphaherpesvirus 1 [12]): 64%; Activity (Human alphaherpesvirus 1 [9]): 63%; Activity (Human alphaherpesvirus 1 [2]): 100%; Activity (Human alphaherpesvirus 1 [10]): 69%

Now from value to compound, other results behind:

solubility at 16 h [1] [µg/mL] | Stability (Adenosine deaminase [5]) | SMILES | Activity (Human alphaherpesvirus 1 [3]) [%] | Activity (Human alphaherpesvirus 1 [11]) [%] | also measured
6600 (≈ 21.3 mM) |  | CC(=O)OC[C@H]1O[C@@H](n2cnc3c(N)ncnc32)[C@@H](O)[C@@H]1O |  |  | Activity (Human alphaherpesvirus 1 [2]): 86%
9200 (≈ 28.5 mM) |  | CCC(=O)OC[C@H]1O[C@@H](n2cnc3c(N)ncnc32)[C@@H](O)[C@@H]1O | 83 |  | 
16100 (≈ 47.7 mM) |  | CCCC(=O)OC[C@H]1O[C@@H](n2cnc3c(N)ncnc32)[C@@H](O)[C@@H]1O | 67 |  | 
19800 (≈ 56.4 mM) | Stable | CC(C)CC(=O)OC[C@H]1O[C@@H](n2cnc3c(N)ncnc32)[C@@H](O)[C@@H]1O |  |  | Activity (Human alphaherpesvirus 1 [9]): 53%
7000 (≈ 19.9 mM) | Stable | CC(C)(C)C(=O)OC[C@H]1O[C@@H](n2cnc3c(N)ncnc32)[C@@H](O)[C@@H]1O |  |  | Activity (Human alphaherpesvirus 1 [10]): 11%
2500 (≈ 6.84 mM) | Stable | CCCCCC(=O)OC[C@H]1O[C@@H](n2cnc3c(N)ncnc32)[C@@H](O)[C@@H]1O |  | 25 | 
7800 (≈ 21.3 mM) | Stable | CC(C)(C)CC(=O)OC[C@H]1O[C@@H](n2cnc3c(N)ncnc32)[C@@H](O)[C@@H]1O |  | 10 | 
100 (≈ 0.254 mM) |  | CCCCCCCC(=O)OC[C@H]1O[C@@H](n2cnc3c(N)ncnc32)[C@@H](O)[C@@H]1O |  |  | Activity (Human alphaherpesvirus 1 [12]): 45%
